From paper PMC7559020 (ACS infectious diseases, 2020)
Read-outs that look alike come from different tables or passages of the source.

Experiments:
A549 cells = assay: WST-8 cell proliferation; conditions: read-out: CC50 (A549); cell viability, A549 cells, 48 h
DENV2 = assay: Viral plaque reduction assay, DENV2 in A549 cells; format: cell-based; conditions: read-out: EC50-DN2 (A549)
ZIKV [1] = assay: Viral titer reduction assay, ZIKV in A549 cells; format: cell-based, Zika virus
In short: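 ZIKV infection of human A549 lung carcinoma cells with test compound over a dose range. Virus titre reduction measured, run in triplicate. EC50 obtained by nonlinear regression fit of the dose–response curve.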

viral NS3 protease = viral NS3 protease (Dengue virus type 2, UniProt P29990); assay: Protein thermal shift assay; format: binding; conditions: PTSA
3D organoids = assay: Toxicity on 3D mini-brain organoids; format: cell-based, human; conditions: 1.5 μM
ZIKV [2] = assay: Immunofluorescence assay; format: cell-based, Zika virus; conditions: IFA, anti-E 4G2, A549 cells
In short: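 ZIKV-infected cells treated with test compound or DMSO. Viral E protein detected with mouse monoclonal pan-flavivirus anti-E 4G2 and a DyLight 488 goat anti-mouse IgG secondary. Nuclei counterstained with Hoechst.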

ZIKV [3] = assay: ZIKV infection of 3D mini-brain organoids; format: cell-based, Zika virus; conditions: 1.5 μM
MBP-NS3 Y23A = MBP-NS3 Y23A (Dengue virus type 2, UniProt P29990, Y1498A); format: binding, DENV2; conditions: Y23A vs WT
MBP-NS3 L58A = MBP-NS3 L58A (Dengue virus type 2, UniProt P29990, L1533A); assay: SPR binding to MBP-NS3 mutant L58A; parameters: species or system DENV2; conditions: L58A vs WT
ZIKV NS3 = assay: Western blot of ZIKV NS3 and polyprotein precursor in infected A549 cells; format: cell-based, Zika virus; conditions: A549, MOI 0.1, 48 h
In short: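 Preseeded A549 cells were treated with a dose series of test compound or DMSO and infected with ZIKV at MOI 0.1. At 48 h post-infection, cells were washed, harvested, given protease inhibitor cocktail and lysed in SDS-PAGE loading buffer (95 °C, 10 min). Blots were probed with anti-ZIKV NS3 and anti-GAPDH. PP and NS3 band intensities were normalised to GAPDH, N = 3.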

WST-8 cell proliferation = conditions: human
MBP-NS3 H60A = MBP-NS3 H60A (Dengue virus type 2, UniProt P29990, H1535A); format: binding, DENV2; conditions: H60A vs WT
MBP-NS3 I25A = conditions: I25A vs WT
ZIKV [4] = assay: Time of addition experiment, ZIKV titer by plaque forming assay; format: cell-based, Zika virus; conditions: 0.75 μM added at time points postinfection, titers at 48 h
ZIKV [5] = assay: ZIKV inhibition in human neural progenitor cells; format: cell-based, Zika virus; conditions: human iPSC-derived neural progenitor cells, IFA and qRT-PCR
[6] = Repeated oral dosing toxicity in mice; format: in vivo, mouse; conditions: repeated oral dosing 40 mg/kg/day for 7 days, N = 6
MBP-NS3 F46A = MBP-NS3 F46A (Dengue virus type 2, UniProt P29990, F1521A); format: binding, DENV2; conditions: F46A vs WT
ZIKV [7] = assay: qRT-PCR of viral RNA from ZIKV-infected A549 cells; format: cell-based, Zika virus
ZIKV [8] = assay: ZIKV viremia mouse model; format: in vivo, Zika virus; conditions: data not shown
DENV2 NS2B–NS3 protease = DENV2 NS2B–NS3 protease (Dengue virus type 2, UniProt P29990); assay: NS2B–NS3 protease inhibition assay; format: biochemical
DENV2 replicon = DENV2 replicon assay; format: cell-based; conditions: Dengue virus, DENV2, BHK-21, 48 h, read-out: EC50-DN2 (DENV2 replicon cell line)
[9] = virus production, A549 cells, 48 h postinfection
[10] = read-out: EC50-ZK (A549), virus production, A549 cells
[11] = Zika virus, A549, read-out: EC50-ZK (A549)

SMILES: Nc1ccc(NC(=O)c2cc(Cl)ccc2O)c(Cl)c1 [HJC0129]
- CC50 (A549 cells): 176 µM
- EC50 (DENV2; [9]): > 30 µM
- EC50 (ZIKV [1]; [10]): > 30 µM

SMILES: CC(=O)Nc1ccc(NC(=O)c2cc(Cl)ccc2O)c(Cl)c1 [HJC0140]
- EC50 (DENV2; [9]): > 30 µM
- EC50 (ZIKV [1]; [10]): > 30 µM

SMILES: O=C(Nc1ccc2c(c1)S(=O)(=O)C=C2)c1cc(Cl)ccc1O [HJC0149]
- CC50 (A549 cells): 241 µM
- EC50 (DENV2; [9]): 0.9 µM
- EC50 (ZIKV [1]; [10]): 1.1 µM

SMILES: NCCCOc1ccc(Cl)cc1C(=O)Nc1ccc([N+](=O)[O-])cc1Cl [HJC0308]
- CC50 (A549 cells): 17.7 µM
- EC50 (DENV2; [9]): 1.4 µM
- EC50 (ZIKV [1]; [10]): 6.2 µM

SMILES: CN1CCN(CCOc2ccc(Cl)cc2C(=O)Nc2ccc([N+](=O)[O-])cc2Cl)CC1 [HJC0365]
- CC50 (A549 cells): 177 µM
- EC50 (DENV2; [9]): 6.4 µM
- EC50 (ZIKV [1]; [10]): 6 µM

SMILES: CN1CCC(Oc2ccc(Cl)cc2C(=O)Nc2ccc([N+](=O)[O-])cc2Cl)CC1 [HJC0381]
- CC50 (A549 cells): 91.1 µM
- EC50 (DENV2; [9]): 1.2 µM
- EC50 (ZIKV [1]; [10]): 3.9 µM

SMILES: NCCCCOc1ccc(Cl)cc1C(=O)Nc1ccc([N+](=O)[O-])cc1Cl [HJC0431]
- CC50 (A549 cells): 28.4 µM
- EC50 (DENV2; [9]): 2.2 µM
- EC50 (ZIKV [1]; [10]): 0.36 µM

SMILES: O=C(Nc1ccc([N+](=O)[O-])cc1Cl)c1cccc([N+](=O)[O-])c1O [JMX0207, N-(2-Chloro-4-nitrophenyl)-2-hydroxy-3-nitrobenzamide]
- increase in Tm of the viral protein (viral NS3 protease): 0.75 °C
- toxic effect on 3D organoids (3D organoids): did not have any toxic effect
- ZIKV antigen production (ZIKV [2]): greatly reduced ZIKV antigen production
- ZIKV production from 3D organoids (ZIKV [3]; PFU assay, 5 dpi): significantly inhibited
- protection of organoid slices from ZIKV infection (immunostaining) (ZIKV [3]; ZIKV PRVABC59, anti-E 4G2): nearly completely protected the organoids from ZIKV infection
- ZIKV infection in the 3D organoid (ZIKV [3]; ZIKV-Venus, MOI 1, fluorescence imaging 7 dpi, vs DMSO): completely abolished ZIKV infection
- effect of mutation on binding affinity (MBP-NS3 Y23A): do not have any effect
- effect of mutation on binding (MBP-NS3 L58A): abolished the binding
- high MW protein (unprocessed viral polyprotein precursor, PP) (ZIKV NS3): dose-dependent increase
- viral NS3 protein production (ZIKV NS3): dose-dependent reduction
- CC50 at 48 h (WST-8 cell proliferation): 31.9 µM
- reduction of binding affinity by mutation (MBP-NS3 H60A): 2- to 3 fold
- EC50 (DENV2; Dengue virus, DENV2, A549, 48 h): 0.31 µM
- reduction of binding affinity by mutation (MBP-NS3 I25A): 2- to 3 fold
- reduction of ZIKV titer by time of addition (ZIKV [4]): equally effective in reducing ZIKV titer even at 24 h postinfection
- ZIKV protein expression and RNA synthesis in HNPCs (ZIKV [5]): effectively inhibited
- signs of toxicity [6]: did not display any sign of toxicity
- effect of mutation on binding affinity (MBP-NS3 F46A): do not have any effect
- EC50 (ZIKV [1]; [11]): 0.3 µM
- ZIKV RNA copy number (ZIKV [7]): significantly reduced the ZIKV RNA copy number in a dose-dependent manner

SMILES: O=C(Nc1ccc([N+](=O)[O-])cc1Cl)c1cc(Cl)ccc1O [Niclosamide, reference compound]
- in vivo antiviral efficacy toward ZIKV (ZIKV [8]): did not show appreciable in vivo antiviral efficacy
- IC50 (DENV2 NS2B–NS3 protease): 21.6 µM
- EC50 (DENV2 replicon): 2 µM
- EC50 (ZIKV [1]; [11]): 0.48 µM
